A selection: hits, their analogues and other compounds. The true share with any hit is near 3.5%.
RGS4 act: RGS4 potentiation or activation | B-score at 10 µM | AID 463111 | HEK293 M3R/inducible RGS4, carbachol calcium flux Fluo4; hits give low values | actives 0.92% (n = 310,000);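 active = B-score of the integrated calcium signal more than 4 SD below the library mean, with starting fluorescence not abnormally high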;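 note: negative B-score means reduced calcium response which marks RGS4 activation or potentiation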
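System: HEK293 FlpIn-TREx cells, stable M3R, doxycycline-inducible RGS4. Timing: overnight RGS4 induction, 30 min dye load 37 °C, 20 min compound RT. Also added: carbachol, ECmax concentration. Measured by: Fluo4 fluorescence kinetic imaging of calcium. Evaluation: integrated calcium ratio converted to B score.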
MrgX1 antag: blocks BAM8-22 activation of human MrgX1 receptor | Q96LB2 | MRGX1-HEK293 calcium flux, Fluo-4, BAM8-22 antagonism; hits give low values | B-score at 10 µM | actives 1.3% (n = 310,000) | AID 588676;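 active = calcium-response B-score plate-corrected more than 3 library SD below zero, starting fluorescence within 5 deviations, no agonist response on first addition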;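 note: peak minus trough fluorescence over baseline after final BAM8-22 challenge near maximal dose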
Target sequence (Q96LB2 whole entry, looked up): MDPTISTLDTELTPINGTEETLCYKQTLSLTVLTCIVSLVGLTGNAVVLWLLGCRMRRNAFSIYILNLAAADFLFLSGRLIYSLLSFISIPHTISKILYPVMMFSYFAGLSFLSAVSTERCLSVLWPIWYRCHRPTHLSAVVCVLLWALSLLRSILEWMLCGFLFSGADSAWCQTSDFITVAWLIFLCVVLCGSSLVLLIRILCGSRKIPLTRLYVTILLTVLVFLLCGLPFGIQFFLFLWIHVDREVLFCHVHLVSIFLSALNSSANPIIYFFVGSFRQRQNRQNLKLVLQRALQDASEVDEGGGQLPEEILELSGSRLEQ
MrgX1 allo act: allosterically activates human MrgX1 receptor signaling; AID 588675; MrgX1-HEK293, Fluo-4 calcium flux, FDSS; hits give high values; Q96LB2; actives 0.63% (n = 310,000); B-score at 10 µM;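 active = plate-corrected calcium response at least 3 library SD above typical, normal starting fluorescence, not activating the receptor alone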;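 note: compound read alongside a low EC10 to EC30 dose of BAM8-22 agonist; peak minus trough fluorescence over baseline measured at the second addition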
MrgX1 ag: activates human MrgX1 receptor signaling; B-score at 10 µM; MrgX1-HEK293 cells, Fluo-4 calcium fluorescence, agonist mode; hits give high values; actives 0.44% (n = 310,000); AID 588627; Q96LB2;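 active = calcium response B-score plate-corrected fluorescence ratio at least 3 library SD, with starting fluorescence B-score inside 5 SD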
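Material: MrgX1-expressing HEK293 cells; input: 15,000 cells per well; doses: test compound given as first of three sequential additions; schedule: overnight plating before 1 h dye loading; technique: Fluo-4 NW calcium-flux fluorescence, kinetic read; evaluation: baseline-normalised fluorescence change ratio, B-scored; control set: plate-wise positive and negative controls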
RGS4 inh: human RGS4 inhibition; HEK293 M3R/RGS4 inducible, Fluo-4 calcium flux; hits give high values; triggered by carbachol at its EC20; AID 463165; P49798; actives 0.45% (n = 310,000); B-score at 10 µM;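 active = B-score, a plate-corrected calcium signal, over three deviations above library mean, with baseline fluorescence within five deviations of library mean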;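 note: RGS4 expression induced by doxycycline in cells with stable M3 receptor; B-score is computed from the integrated fluorescence ratio over baseline after carbachol; higher B-score means a larger calcium signal and so more RGS4 inhibition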
Numbers without * were called inactive; i = inactive; . = no result given.

SMILES	RGS4 act	MrgX1 antag	MrgX1 allo act	MrgX1 ag	RGS4 inh
COc1ccc(/C=C/C(=O)N(Cc2cccs2)C2CCS(=O)(=O)C2)cc1 (configuration not stated)	-7.5*	i	i	i	i
CC(=O)Nc1ccc(S(=O)(=O)Nc2ccc(S(=O)(=O)N3CCCC3)cc2)cc1	i	i	i	i	i
COc1ccc(S(=O)(=O)N2CCC(C(=O)NCCCc3ccccc3)CC2)cc1	i	i	i	i	i
O=C(NCCc1ccc(Cl)cc1)c1ccc(S(=O)(=O)N2CCCC2)cc1	i	i	i	i	i
COc1cccc2c1OCC(C(=O)Nc1nccs1)=C2	i	i	i	28*	i
C/C(=C\C(=O)C(F)(F)F)Nc1cc(C)cc(C)c1	i	i	i	i	i
CC1(C)CC(=O)C(C=NCCN2CCN(C3CC(=O)N(c4ccc(Br)cc4)C3=O)CC2)=C(O)C1 (configuration not stated)	i	i	i	i	i
Cn1c(C(=O)OC(C(=O)NCc2ccco2)c2ccncc2)cc2sccc21 (configuration not stated)	i	-4.7*	i	i	i
CC(C)(C)C(=O)NC(=S)Nc1ccc(F)cc1	i	i	i	i	i
C#CCOCCOCCOCCNc1nc(N2CCN(C(=O)CCCCCCCCCCNC(=O)[C@H](CCCCN)n3cc(C[C@@H](C)CC)nn3)CC2)nc(N2CCN(C(=O)CCCCCCCCCCNC(=O)[C@H](CCCCN)n3cc(C[C@@H](C)CC)nn3)CC2)n1	.	i	i	89*	.
O=C(CN1C(=O)NC2(CCCC2)C1=O)Nc1cc(Cl)ccc1N1CCOCC1	i	i	i	i	i
Cc1c(-n2cc(C(=O)c3cc(Cl)ccc3O)cc(C#N)c2=O)c(=O)n(-c2ccccc2)n1C	i	i	7.8*	i	i
CCN1CCN(Cc2ccc(NC(=O)c3ccc(C)c(NC(=O)C(=O)c4c[nH]c5ccccc45)c3)cc2C(F)(F)F)CC1	-8.8*	i	i	i	i
O=C(COC(=O)C1CCN(c2ccc(C(F)(F)F)cn2)CC1)c1ccc(F)cc1	i	i	i	i	i
O=C(O)C1(S(=O)(=O)c2ccc(Cl)cc2)CCC1	i	i	i	i	i
O=C(N/N=C/c1ccc(F)cc1)c1cccc(NC(=O)c2ccc(F)cc2)c1	-7.3*	i	i	i	i
CN(CC(=O)Nc1ccc(Cl)c(Cl)c1)Cc1nnc(-c2ccc(F)cc2)o1	i	i	i	i	i
Cc1c(Cc2ccccc2)c(=O)oc2cc(OCC(=O)N3CCC(C(=O)O)CC3)ccc12	i	i	i	i	i
O=C(CSc1nc(-c2ccccc2)nn1C(=O)c1ccccc1)Nc1cccc([N+](=O)[O-])c1	i	-4.8*	i	i	i
CCN(CC(=O)Nc1ccc(NC(C)=O)cc1)C(=O)/C=C/c1ccc(S(=O)(=O)N2CCCCCC2)cc1	i	i	i	i	i
CC1CN(c2nc3ccccc3nc2SCC(=O)Nc2cccc(C(F)(F)F)c2)CC(C)O1 (configuration not stated)	-7.6*	i	i	i	i
O=C(CC(=O)c1cc(Cl)ccc1O)c1ccccc1	i	-5*	i	i	i
CSc1ccc(/C=C/C(=O)N2CCN(c3ccccn3)CC2)cc1	i	i	i	i	i
COc1ccc(CN(CC(=O)NCc2ccccc2)C(=O)CCC(=O)Nc2nccs2)cc1	i	i	12*	i	i
CCN(CC(=O)NC(C)C)C(=O)[C@@H](NC(=O)c1ccco1)C(C)C	i	i	i	i	i
SMILES	RGS4 act	MrgX1 antag	MrgX1 allo act	MrgX1 ag	RGS4 inh
CC12COC3(C(=O)Nc4ccc([N+](=O)[O-])cc4)CC1CCC32C (configuration not stated)	i	i	8.4*	i	i
COc1ccc(/C=N\NC(=O)c2ccc(F)cc2)cc1COc1cc(F)ccc1[N+](=O)[O-]	-9.8*	i	i	i	i
Cc1ccc(NC(=O)CC(O)(C(F)(F)F)C(F)(F)F)cc1	i	i	i	48*	i
CC1(c2nnc(-c3ccc(Cl)cc3)o2)CC(c2c(Cl)cccc2Cl)=NO1 (configuration not stated)	-9.2*	i	i	i	i
N/C(=N\OC(=O)c1ccc(=O)n(Cc2ccc(Cl)cc2)c1)c1ccccn1	i	i	i	i	i
CCc1cc(C(=O)OCC(=O)N2CCC(c3ccccc3)=N2)sc1C	-7.2*	i	i	i	i

Screening results as filed in PubChem.
